Substrate in data set [1]: O=[N+]([O-])c1ccc(OS(=O)(=O)O)cc1
Nature of the data set: Activity at Pseudomonas aeruginosa recombinant arylsulfatase A expressed in Escherichia coli. In outline: (§1)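 Hydrolysis of potassium 4-nitrophenyl sulfate followed by release of 4-nitrophenol; Vmax is expressed per mg protein and Km in mM; Vmax/Km is derived from these.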

Substrate in data set [2]: O=[N+]([O-])c1ccc(OS(=O)(=O)O)cc1
Nature of the data set: Activity at Pseudomonas aeruginosa recombinant arylsulfatase A expressed in Escherichia coli assessed per mg of protein. In a few lines:
as §1

B1: Arylsulfatase (Pseudomonas aeruginosa (strain ATCC 15692 / PAO1 / 1C / PRS 101 / LMG12228)), P51691 (protein)
chain: MSKRPNFLVIVADDLGFSDIGAFGGEIATPNLDALAIAGLRLTDFHTASTCSPTRSMLLTGTDHHIAGIGTMAEALTPELEGKPGYEGHLNERVVALPELLREAGYQTLMAGKWHLGLKPEQTPHARGFERSFSLLPGAANHYGFEPPYDESTPRILKGTPALYVEDERYLDTLPEGFYSSDAFGDKLLQYLKERDQSRPFFAYLPFSAPHWPLQAPREIVEKYRGRYDAGPEALRQERLARLKELGLVEADVEAHPVLALTREWEALEDEERAKSARAMEVYAAMVERMDWNIGRVVDYLRRQGELDNTFVLFMSDNGAEGALLEAFPKFGPDLLGFLDRHYDNSLENIGRANSYVWYGPRWAQAATAPSRLYKAFTTQGGIRVPALVRYPRLSRQGAISHAFATVMDVTPTLLDLAGVRHPGKRWRGREIAEPRGRSWLGWLSGETEAAHDENTVTGWELFGMRAIRQGDWKAVYLPAPVGPATWQLYDLARDPGEIHDLADSQPGKLAELIEHWKRYVSETGVVEGASPFLVR
As a reminder, the Km is the concentration of substrate that gives half-maximal velocity. For orientation: Vmax means the rate approached at saturating substrate. For the protein B1, in data set [1], the Km came out at 0.77 µM. Also, the Vmax in data set [2] was 6.1 mmol/min/mg.

The values above are taken from ChEMBL document CHEMBL1154522, “Aryl sulfamates are broad spectrum inactivators of sulfatases: effects on sulfatases from various sources” (Bioorg Med Chem Lett, 2009).
